This is an account of results in ChEMBL document CHEMBL4406881, “Design, synthesis and biological evaluation of benzoylacrylic acid shikonin ester derivatives as irreversible dual inhibitors of tubulin and EGFR” (Bioorg Med Chem, 2019).

For test [1], the system named is A549. Put plainly: Induction of apoptosis in human A549 cells assessed as late apoptotic cells at 8 uM after 12 hrs by Annexin-V/PI staining based flow cytometry analysis (reference value: 6.55%). The format is functional. Put shortly: (§1)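 A549 cells seeded overnight at 37 °C, 5% CO2, then exposed to 0, 2, 4, 8 or 12 µM for 24 h (dose series) or 8 µM for 0, 12, 24, 36 h (time series). Harvested, PBS-washed, stained with Annexin V-FITC and PI in binding buffer 15 min at room temperature in the dark, analysed by flow cytometry; three independent experiments.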

The subject of test [2] is A549. Put plainly: Cell cycle arrest in human A549 cells assessed as downregulation of CDK2 expression at 2 to 8 uM by immunoblot analysis. It counts as functional, cell-based. In a few lines:
(§2)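 A549 lysates in RIPA buffer with protease inhibitors were run on SDS-PAGE and blotted to PVDF. Membranes were probed overnight at 4 °C with primary antibody at 1:1000, then secondary antibody at 1:3000-1:5000 for 1 h, and detected by ECL. Band intensity was normalised to GAPDH. Results are mean ± S.E.M. from three independent experiments.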
On the technique in general: In western blotting, separated proteins are transferred to a membrane and probed.

The subject of test [3] is A549. In words: Induction of apoptosis in human A549 cells assessed as low mitochondrial membrane potential at 8 uM after 12 hrs by JC-1 staining-based flow cytometric analysis (reference value: 6.3%). It counts as functional. A general note: Flow cytometry measures light scatter and fluorescence of single cells or particles in a stream.
Test [4] relates to A549. Put plainly: Cell cycle arrest in human A549 cells assessed as downregulation of cyclin A expression at 2 to 8 uM by immunoblot analysis. The format is functional, cell-based. In a few lines:
as §2

In test [5] the test system is A549. Put plainly: Induction of apoptosis in human A549 cells assessed as necrotic cells after at 12 uM 24 hrs by Annexin-V/PI staining based flow cytometry analysis (reference value: 1.81%). It counts as functional. In a few lines:
as §1

Test [6] deals with T1, Epidermal growth factor receptor (Homo sapiens, UniProt P00533). Put plainly: Inhibition of EGFR signalling in human A549 cells assessed as reduction in ERK phosphorylation after 24 hrs by Western blot analysis. The format is cell-based. Put shortly:
(§3)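 A549 cells in 6-well plates were lysed in RIPA buffer with protease inhibitors on ice for 30 min and cleared at 4 °C. Protein was quantified by BCA, run on SDS-PAGE and transferred to PVDF. Membranes were blocked with milk, probed with primary antibody (1:1000) overnight at 4 °C, then secondary antibody (1:3000-1:5000) 1 h at RT. Detection by ECL; band densitometry normalised to GAPDH (β-actin also used). Three independent experiments.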

Test [7] concerns A549. In words: Antitumor activity against ip dosed human A549 cells xenografted in Balb/c mouse assessed as inhibition of tumor growth administered once every two days for 32 days measured for every 2 days. The format is functional, organism-based. In a few lines: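 Female BALB/c nude mice, 5-6 weeks old, injected in the flank with 6×10^6 A549 cells in 0.1 mL ice-cold PBS. After two weeks, tumours averaging 90 mm³ were allocated by volume to 5 groups of n = 8. Drugs in DMSO were given ip once every two days, 16 doses in total; a DMSO vehicle group served as control. Tumour volume (L×S²/2) and body weight were recorded every two days; mice were killed on day 32.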

Test [8] concerns A549. In words: Cell cycle arrest in human A549 cells assessed as accumulation at G1 phase at 8 uM after 24 hrs by RNAse A/ PI staining based flow cytometric analysis (reference value: 73.30%). It counts as functional. Put shortly: (§4)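 A549 cells at 5.0×10^4 per well were grown 12 h at 37 °C. Treatment was 0, 2, 4 or 8 µM for 24 h, or 8 µM for 0, 12, 24 or 36 h. Cells were fixed in 70% ethanol at −20 °C for at least 12 h, then stained in PBS with 0.1 mg/mL RNase A and 5 µg/mL PI. At least 10,000 events per sample were collected by flow cytometry to give G0/G1, S and G2/M percentages.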

Test [9] concerns the target T1, Epidermal growth factor receptor. In words: Inhibition of EGFR signalling in human A549 cells assessed as reduction in AKT phosphorylation after 24 hrs by Western blot analysis. The format is cell-based. Put shortly:
as §3

The subject of test [10] is A549. Put plainly: Cell cycle arrest in human A549 cells assessed as accumulation at S phase at 8 uM after 36 hrs by RNAse A/ PI staining based flow cytometric analysis (reference value: 19.66%). It counts as functional. In a few lines: as §4
Test [11] concerns A549. In words: Induction of apoptosis in human A549 cells assessed as high mitochondrial membrane potential at 12 uM after 12 hrs by JC-1 staining-based flow cytometric analysis (reference value: 90.6%). The format is functional. In a few lines:
(§5)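 JC-1 staining of A549 cells treated for 12 h. CCCP-treated wells, 20 min at 37 °C, served as positive control. Collected cells were incubated with JC-1 solution at 37 °C for 30 min, washed, and analysed by flow cytometry for the fraction with high ΔΨm and for PI-positive cells. Results are mean ± S.E.M. of three replicates.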

Test [12] addresses T1, Epidermal growth factor receptor. In words: Inhibition of EGFR signalling in human A549 cells assessed as reduction in EGFR phosphorylation after 24 hrs by Western blot analysis. It counts as cell-based. Put shortly: as §3
Test [13] concerns A549. In words: Induction of apoptosis in human A549 cells assessed as early apoptotic cells at 2 uM after 24 hrs by Annexin-V/PI staining based flow cytometry analysis (reference value: 1.15%). It counts as functional.
In test [14] the test system is A549. In words: Induction of apoptosis in human A549 cells at 8 uM by Annexin-V/PI staining based flow cytometry analysis. The note with it: TDE = time-dependent effect. The format is functional, cell-based. Put shortly: as §1
The target in test [15] is T1, Epidermal growth factor receptor. In words: Potency index, ratio of shi-konin IC50 to compound IC50 for inhibition of C-terminal His-tagged N-terminal GST-tagged human EGFR (668 to 1210 residues) expressed in baculovirus infected Sf9 cells after 30 mins in presence of gamma-[32p-ATP] binding assay.
The subject of test [16] is A549. In words: Induction of apoptosis in human A549 cells assessed as caspase-9 cleavage expression at 2 to 8 uM after 24 hrs by Western blot analysis. The format is functional, cell-based. In a few lines: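 Western blot of A549 cells treated for 24 h. Lysates in RIPA buffer were run on SDS-PAGE and transferred to PVDF. Primary antibody at 1:1000 overnight at 4 °C, secondary antibody at 1:3000-1:5000 for 1 h, ECL detection. Densitometry was normalised to GAPDH; mean ± S.E.M. from three independent experiments.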

Test [17] concerns A549. In words: Cell cycle arrest in human A549 cells assessed as accumulation at G1 phase at 8 uM after 36 hrs by RNAse A/ PI staining based flow cytometric analysis (reference value: 67.69%). It counts as functional. In a few lines:
as §4

Test [18] deals with A549. Put plainly: Induction of apoptosis in human A549 cells assessed as increase in late apoptotic cells at 4 to 12 uM after 12 hrs by PI-staining based flow cytometric analysis. The format is functional, cell-based. Put shortly:
as §5

For another test, the system named is HeLa. In words: Antiproliferative activity against human HeLa cells assessed as reduction in cell viability after 24 hrs by MTT assay. It counts as functional, cell-based. Put shortly:
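MTT colorimetric assay. Cells in log phase in medium with 10% FBS were seeded at 10⁴ cells/well and left overnight at 37 °C, 5% CO₂ to reattach. Compounds were added at 0.1, 1, 10 and 100 μM in 10% FBS for 24 h. IC50 reported as mean ± SD of three independent experiments.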
Background: Tetrazolium assays rely on reduction of a dye to a coloured formazan, in cell work by metabolically active cells.

The source made the active and inactive calls. The calls are words filed in the database; no cut-off is given here.

T1 sequence (P00533 whole entry): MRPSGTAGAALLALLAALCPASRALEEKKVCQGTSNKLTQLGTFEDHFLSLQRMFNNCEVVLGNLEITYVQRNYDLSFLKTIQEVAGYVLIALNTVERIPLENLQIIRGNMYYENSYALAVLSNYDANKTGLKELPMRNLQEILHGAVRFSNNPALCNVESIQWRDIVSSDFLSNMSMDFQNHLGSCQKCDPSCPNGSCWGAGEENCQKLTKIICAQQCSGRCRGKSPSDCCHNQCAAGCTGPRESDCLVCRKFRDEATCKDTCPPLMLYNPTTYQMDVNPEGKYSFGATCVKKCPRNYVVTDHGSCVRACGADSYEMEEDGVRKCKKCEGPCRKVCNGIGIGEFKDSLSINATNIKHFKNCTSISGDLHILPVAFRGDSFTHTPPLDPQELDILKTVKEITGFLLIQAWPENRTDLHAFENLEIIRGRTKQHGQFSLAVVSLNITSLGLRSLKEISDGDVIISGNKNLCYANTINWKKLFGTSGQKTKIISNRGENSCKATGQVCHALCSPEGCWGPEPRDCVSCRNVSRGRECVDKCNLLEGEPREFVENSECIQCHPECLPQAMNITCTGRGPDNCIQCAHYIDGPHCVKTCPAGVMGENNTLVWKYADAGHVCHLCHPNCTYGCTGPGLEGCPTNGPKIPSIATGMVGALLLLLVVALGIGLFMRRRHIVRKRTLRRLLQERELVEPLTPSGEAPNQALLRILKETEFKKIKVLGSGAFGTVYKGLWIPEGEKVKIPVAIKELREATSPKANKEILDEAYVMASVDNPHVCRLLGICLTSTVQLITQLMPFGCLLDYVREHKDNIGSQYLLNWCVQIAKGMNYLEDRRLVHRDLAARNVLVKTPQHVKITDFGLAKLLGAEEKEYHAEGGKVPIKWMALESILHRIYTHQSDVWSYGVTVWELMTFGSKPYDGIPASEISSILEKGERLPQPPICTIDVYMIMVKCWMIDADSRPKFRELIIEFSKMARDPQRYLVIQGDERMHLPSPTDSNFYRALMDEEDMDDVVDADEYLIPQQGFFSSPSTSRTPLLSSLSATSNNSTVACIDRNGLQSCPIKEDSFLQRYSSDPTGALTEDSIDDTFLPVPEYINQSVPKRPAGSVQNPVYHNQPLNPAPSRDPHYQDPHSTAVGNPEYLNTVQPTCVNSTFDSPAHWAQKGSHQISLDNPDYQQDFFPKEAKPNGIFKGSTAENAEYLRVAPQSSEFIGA

Take `CC(C)=CC[C@@H](OC(=O)/C=C\C(=O)c1ccc(F)cc1)C1=CC(=O)c2c(O)ccc(O)c2C1=O`: the Activity in the test with A549 [1] was 10%; in the test with A549 [3], 39.3%; in the test on A549 [5], 4.16%; in the test with A549 [7], “Dose-dependent effect”; with A549 [8], 47.33%; in the test on A549 [10] it was 22.57%. Besides, the Activity with A549 [11] is 38.6%; with A549 [13], 4.62%; with A549 [14], “Tde”; with A549 [17], 30.88%. In addition, the outcome with A549 [2], with A549 [4] and in the test with A549 [16] was Active. Moreover, the inhibition entry in [6], in test [9] and in [12] was “Dose-dependent effect” in each case. Also, in test [15], the Ratio IC50 worked out at 6. In addition, the outcome with A549 [18] was inactive. The IC50 – broadly, the concentration at which inhibition is half-maximal – in the test with HeLa was 7.93 µM.
